Test results taken from ChEMBL document CHEMBL1129409, “5-HT1D receptor agonist properties of novel 2-[5-[[(trifluoromethyl)sulfonyl]oxy]indolyl]ethylamines and their use as synthetic intermediates” (J Med Chem, 1996).

Experiments:
[1] = molecular target: T1, 5-hydroxytryptamine receptor 1D (Homo sapiens, UniProt P28221); assay: (§1) Compound was tested for binding affinity against cloned human 5-hydroxytryptamine 1D receptor alpha expressed in CHO-K1 cells.; assay type: cell-based
In short: (§2)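 CHO cell membranes expressing cloned human 5-HT1A, 5-HT1Dα or 5-HT1Dβ receptors, or rat D2 receptors (20-60 µg protein). Radioligands: [3H]-8-OH-DPAT (5-HT1A), [3H]-5-HT (5-HT1D), [3H]U-86170 (D2). Buffers at pH 7.4: 50 mM Tris/5 mM MgCl2 (5-HT1A); the same with 0.1% ascorbic acid (5-HT1D); 20 mM HEPES/10 mM MgSO4 (D2). Nonspecific binding defined with lisuride, serotonin and haloperidol respectively. 11 concentrations in duplicate, 1 h at room temperature (5-HT1D protected from light), filtration.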

[2] = Distribution coefficient (LogD) of compound reported; assay type: physicochemical; details: octanol/water
In short: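 log D calculated with Pallas version 1.2.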

[3] = molecular target: T1, 5-hydroxytryptamine receptor 1D; assay: Displacement of [3H]-5-HT from human 5-hydroxytryptamine 1D receptor alpha expressed in HEK 293 cells; assay type: cell-based, HEK293
In short: (§3)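 HEK 293 microsomal membranes expressing human 5-HT1Dα or 5-HT1Dβ, in 50 mM Tris-HCl buffer with 4 mM CaCl2, 0.1% ascorbic acid, pargyline and leupeptine. [3H]-5-HT (final 0.01-150 nM) incubated with membranes and displacer for 30 min at 25 °C. Glass-fibre filtration, then scintillation counting. Nonspecific binding taken with 10^-5 M 5-HT. Nonlinear least-squares fitting (EBDA/LIGAND); mean ± SEM, n=3.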
Target sequence in this assay (P28221 whole entry): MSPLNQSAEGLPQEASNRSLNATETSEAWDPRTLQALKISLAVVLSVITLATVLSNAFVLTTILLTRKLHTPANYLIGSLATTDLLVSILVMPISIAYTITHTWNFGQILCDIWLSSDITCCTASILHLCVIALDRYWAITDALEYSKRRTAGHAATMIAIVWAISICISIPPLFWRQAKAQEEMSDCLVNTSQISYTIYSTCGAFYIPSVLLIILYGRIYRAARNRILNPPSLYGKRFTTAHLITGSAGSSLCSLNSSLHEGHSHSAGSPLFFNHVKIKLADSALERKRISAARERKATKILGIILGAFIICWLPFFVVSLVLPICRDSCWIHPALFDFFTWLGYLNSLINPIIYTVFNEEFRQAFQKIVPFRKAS

Cavia porcellus [4] = assay: Effect of 6.250 (umol/kg, sc) compound on guinea pig rectal temperature (Hypothermia); assay type: functional
In short: (§4)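 Male guinea pigs housed individually at least 1 h before testing, groups of five. Compound given sc in 0.25% methylcellulose (equimolar citric acid for free bases), 5 mL/kg. Rectal probe inserted 3-4 cm; temperature read before dosing and at 60 min. Reported as change from the 0 min value, mean ± SEM (n=4-5).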

Cavia porcellus [5] = assay: The level of 5-HIAA (prefrontal cortex) measured by means of HPCL with electrochemical detection methods at 6.250 (umol/kg, sc); assay type: functional
In short: (§5)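 Male Dunkin-Hartley guinea pigs dosed sc in 0.25% methylcellulose (citric acid added for free bases), 5 mL/kg. Decapitated 60 min after dosing; prefrontal cortex and hypothalamus dissected on ice and stored at -80 °C. 5-HT and 5-HIAA measured by HPLC-electrochemical detection. Expressed as % of vehicle controls, mean ± SEM (n=4-5); ANOVA with Fisher's PLSD.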

Cavia porcellus [6] = assay: The level of 5-HIAA (hypothalamus) measured by means of HPCL with electrochemical detection methods at 6.250 (umol/kg, sc); assay type: functional; in short: as §5
Cavia porcellus [7] = assay: The level of 5-HT (prefrontal cortex) measured by means of HPCL with electrochemical detection methods at 6.250 (umol/kg, sc); assay type: functional; in short: as §5
D(2) dopamine receptor = D(2) dopamine receptor (Rattus norvegicus, UniProt P61169); assay: Binding affinity for rat dopamine D2 receptor expressed in CHO-K1 cells; assay type: cell-based; in short: as §2
D(2) dopamine receptor, sequence (P61169 whole entry): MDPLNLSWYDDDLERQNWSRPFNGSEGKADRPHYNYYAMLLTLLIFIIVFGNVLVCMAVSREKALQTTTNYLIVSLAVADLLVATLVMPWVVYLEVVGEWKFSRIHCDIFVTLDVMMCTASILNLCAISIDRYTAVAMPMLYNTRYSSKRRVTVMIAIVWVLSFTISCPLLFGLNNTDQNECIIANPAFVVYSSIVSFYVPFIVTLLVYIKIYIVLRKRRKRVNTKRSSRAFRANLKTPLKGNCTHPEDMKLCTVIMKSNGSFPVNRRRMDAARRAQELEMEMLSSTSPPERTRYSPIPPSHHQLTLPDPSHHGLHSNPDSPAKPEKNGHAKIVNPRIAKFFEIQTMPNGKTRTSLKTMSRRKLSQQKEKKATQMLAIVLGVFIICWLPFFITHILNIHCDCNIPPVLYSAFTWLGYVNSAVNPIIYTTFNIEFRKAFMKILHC

[8] = molecular target: T1, 5-hydroxytryptamine receptor 1D; assay: as §1; assay type: cell-based; remark: listed apart in the source
In short: (§6)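 CHO cell membranes expressing cloned human 5-HT1A, 5-HT1Dα or 5-HT1Dβ receptors, or rat D2 receptors (20-60 µg protein). Buffers at pH 7.4: 50 mM Tris/5 mM MgCl2 (5-HT1A); the same with 0.1% ascorbic acid (5-HT1D); 20 mM HEPES/10 mM MgSO4 (D2). Nonspecific binding defined with lisuride, serotonin and haloperidol respectively. 11 concentrations in duplicate, 1 h at room temperature (5-HT1D protected from light), filtration.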
Target sequence in this assay (P28221 whole entry): as the sequence (P28221 whole entry) above

[9] = molecular target: T1, 5-hydroxytryptamine receptor 1D; assay: Compound was tested for binding affinity against human 5-hydroxytryptamine 1D receptor alpha clones expressed in human embryonic kidney (HEK 293) cells line.; assay type: cell-based, HEK293; in short: as §3
Target sequence in this assay (P28221 whole entry): as above

[10] = molecular target: T1, 5-hydroxytryptamine receptor 1D; assay: Ratio of receptor binding affinities of 5-hydroxytryptamine 1D receptor alpha vs 5-hydroxytryptamine 1D receptor beta
Target sequence in this assay (P28221 whole entry): as above

[11] = molecular target: T2, 5-hydroxytryptamine receptor 1A (Homo sapiens, UniProt P08908); assay: Compound was tested for binding affinity against cloned human 5-hydroxytryptamine 1A receptor expressed in CHO-K1 cells.; assay type: cell-based; in short: as §6
T2 sequence (P08908 whole entry): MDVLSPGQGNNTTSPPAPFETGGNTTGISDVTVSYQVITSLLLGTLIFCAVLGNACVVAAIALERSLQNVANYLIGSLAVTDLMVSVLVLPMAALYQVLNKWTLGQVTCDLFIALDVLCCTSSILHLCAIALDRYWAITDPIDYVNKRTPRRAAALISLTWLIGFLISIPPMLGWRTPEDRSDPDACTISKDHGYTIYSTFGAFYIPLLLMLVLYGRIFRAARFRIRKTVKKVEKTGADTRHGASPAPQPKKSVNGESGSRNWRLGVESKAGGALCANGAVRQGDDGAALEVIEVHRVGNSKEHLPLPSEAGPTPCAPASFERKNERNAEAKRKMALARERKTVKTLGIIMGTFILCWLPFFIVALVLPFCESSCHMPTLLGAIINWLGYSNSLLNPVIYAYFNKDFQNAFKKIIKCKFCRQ

[12] = molecular target: T3, 5-hydroxytryptamine receptor 1B (Homo sapiens, UniProt P28222); assay: Compound was tested for binding affinity against human 5-hydroxytryptamine 1D receptor beta clones expressed in human embryonic kidney (HEK 293) cells line.; assay type: cell-based, HEK293; in short: as §3
T3 sequence (P28222 whole entry): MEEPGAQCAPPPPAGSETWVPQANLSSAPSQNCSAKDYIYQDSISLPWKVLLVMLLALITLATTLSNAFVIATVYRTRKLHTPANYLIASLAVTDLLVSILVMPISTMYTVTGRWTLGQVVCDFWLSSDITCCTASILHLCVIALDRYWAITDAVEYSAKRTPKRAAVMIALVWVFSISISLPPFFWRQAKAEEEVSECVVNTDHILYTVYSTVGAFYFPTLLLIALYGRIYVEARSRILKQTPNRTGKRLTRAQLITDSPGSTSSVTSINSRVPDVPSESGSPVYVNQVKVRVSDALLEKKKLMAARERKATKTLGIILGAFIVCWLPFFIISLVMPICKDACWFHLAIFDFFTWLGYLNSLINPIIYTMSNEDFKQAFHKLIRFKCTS

Cavia porcellus [13] = assay: The level of 5-HIAA (prefrontal cortex) measured by means of HPCL with electrochemical detection methods at 50(umol/kg, sc); assay type: functional; in short: as §5
Cavia porcellus [14] = assay: The level of 5-HIAA (hypothalamus) measured by means of HPCL with electrochemical detection methods at 50(umol/kg, sc); assay type: functional; in short: as §5
Cavia porcellus [15] = assay: The level of 5-HT (hypothalamus) measured by means of HPCL with electrochemical detection methods at 50(umol/kg, sc); assay type: functional; in short: as §5
Cavia porcellus [16] = assay: Effect of 50(umol/kg, sc) compound on guinea pig rectal temperature; Hypothermia 0-60 delta degree C; assay type: functional; in short: as §4
[17] = molecular target: T3, 5-hydroxytryptamine receptor 1B; assay: Compound was tested for binding affinity against cloned human 5-hydroxytryptamine 1D receptor beta expressed in CHO-K1 cells.; assay type: cell-based
Cavia porcellus [18] = assay: The level of 5-HT (prefrontal cortex) measured by means of HPCL with electrochemical detection methods at 50(umol/kg, sc); assay type: functional; in short: as §5
Cavia porcellus [19] = assay: Effect of 12.5 (umol/kg, sc) compound on guinea pig rectal temperature; Hypothermia 0-60 delta degree C; assay type: functional; in short: as §4
[20] = molecular target: T3, 5-hydroxytryptamine receptor 1B; assay: Compound was tested for binding affinity against cloned human 5-HT1D beta receptor expressed in CHO-K1 cells.; assay type: cell-based; in short: as §2
Rattus norvegicus [21] = assay: 5-HTP accumulation in Rat brain frontal cortex when Reserpine given 24 hr before decapitation & 45 & 30 min before 10 umol/kg test drug; assay type: functional
In short: (§7)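 Rats reserpinized (5 mg/kg ip) 24 h before test compound (10 µmol/kg sc in saline, 1.0 mL/kg). NSD 1015 (100 mg/kg) given 15 min after test compound; decapitation 30 min later. Regions stored at -70 °C, homogenized in TCA, supernatant analysed by HPLC-electrochemical detection. Output is 5-HTP in µg/g wet tissue, mean ± SEM (striatum n=8, others n=4); one-way ANOVA with post hoc t-test.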

Cavia porcellus [22] = assay: The level of 5-HIAA(prefrontal cortex) measured by means of HPCL with electrochemical detection methods at 12.5 (umol/kg, sc); assay type: functional; in short: as §5
Rattus norvegicus [23] = assay: 5-HTP accumulation in Rat brain striatum when Reserpine given 24 hr before decapitation & 45 & 30 min before 10 umol/kg test drug; assay type: functional; in short: as §7
Rattus norvegicus [24] = assay: 5-HTP accumulation in Rat brain accumbens when Reserpine given 24 hr before decapitation & 45 & 30 min before 10 umol/kg test drug; assay type: functional; in short: as §7
Rattus norvegicus [25] = assay: 5-HTP accumulation in Rat brain hippocampus when Reserpine given 24 hr before decapitation & 45 & 30 min before 10 umol/kg test drug; assay type: functional; in short: as §7
Cavia porcellus [26] = assay: The level of 5-HT (hypothalamus) measured by means of HPCL with electrochemical detection methods at 12.5 (umol/kg, sc); assay type: functional; in short: as §5
Cavia porcellus [27] = assay: Effect of 12.5 (umol/kg, sc) compound on guinea pig rectal temperature (Hypothermia); assay type: functional; in short: as §4
Cavia porcellus [28] = assay: The level of 5-HT (prefrontal cortex) measured by means of HPCL with electrochemical detection methods at 12.5 (umol/kg, sc); assay type: functional; in short: as §5
Cavia porcellus [29] = assay: Effect of 50(umol/kg, sc) compound on guinea pig rectal temperature (Hypothermia); assay type: functional; in short: as §4
Cavia porcellus [30] = assay: The level of 5-HIAA (hypothalamus) measured by means of HPCL with electrochemical detection methods at 12.5 (umol/kg, sc); assay type: functional; in short: as §5
Cavia porcellus [31] = assay: The level of 5-HIAA (prefrontal cortex) measured by means of HPCL with electrochemical detection methods at 25 (umol/kg, sc); assay type: functional; in short: as §5
Cavia porcellus [32] = assay: The level of 5-HT (hypothalamus) measured by means of HPCL with electrochemical detection methods at 25 (umol/kg, sc); assay type: functional; in short: as §5
Cavia porcellus [33] = assay: The level of 5-HT (prefrontal cortex) measured by means of HPCL with electrochemical detection methods at 25 (umol/kg, sc); assay type: functional; in short: as §5
Cavia porcellus [34] = assay: The level of 5-HIAA (hypothalamus) measured by means of HPCL with electrochemical detection methods at 25 (umol/kg, sc); assay type: functional; in short: as §5
Cavia porcellus [35] = assay: Effect of 25 (umol/kg, sc) compound on guinea pig rectal temperature (Hypothermia); assay type: functional; in short: as §4

CCCN(CCC)CCc1c[nH]c2ccc(O)cc12
IC50 [1]: 820 nM
logD [2]: 1.24
IC50 [3]: 820 nM

CCCN(CCC)C1CCc2cccc(O)c2C1 (stereo not drawn) [8-OH-DPAT]
Others (Cavia porcellus [4]): 0.22
Others (Cavia porcellus [5]): 34%
Others (Cavia porcellus [6]): 37%
Others (Cavia porcellus [7]): 126%

CCN(CC)CCc1c[nH]c2ccc(OS(=O)(=O)C(F)(F)F)cc12
Ki (D(2) dopamine receptor): 637 nM
Ki [1]: 171 nM
Ki [8]: 12 nM
IC50 [9]: 21 nM
Ratio [10]: 14.3
logD [2]: 1.31
Ki [11]: 27 nM
IC50 [12]: 530 nM

CN(C)CCc1c[nH]c2ccc(OCc3ccccc3)cc12
IC50 [1]: 76 nM
logD [2]: 2.28
IC50 [3]: 25 nM

CCCN(CCC)CCc1c[nH]c2ccc(OCc3ccccc3)cc12
IC50 [1]: 470 nM
logD [2]: 3.08
IC50 [3]: 470 nM

COc1ccc(CNC(=O)/C=C/c2ccc3[nH]cc(CCN(C)C)c3c2)cc1
Others (Cavia porcellus [13]): 37%
Others (Cavia porcellus [14]): 49%
Others (Cavia porcellus [15]): 121%
Others (Cavia porcellus [16]): -2.62
Ki [17]: 0.2 nM
Ki [8]: 0.3 nM
Others (Cavia porcellus [18]): 94%
logD [2]: 1.71
Others (Cavia porcellus [19]): -1.62
Ki [11]: 1.3 nM

CCCN(CCC)CCc1c[nH]c2ccc(OS(=O)(=O)C(F)(F)F)cc12
Ki (D(2) dopamine receptor): 502 nM
Ki [8]: 190 nM
IC50 [9]: 170 nM
Ki [20]: 246 nM
Ratio [10]: 1.3
logD [2]: 2.21
Ki [11]: 23 nM
IC50 [12]: 660 nM

CCN(CC)CCc1c[nH]c2ccc(O)cc12
IC50 [1]: 77 nM
logD [2]: 0.28
IC50 [3]: 77 nM

NCCc1c[nH]c2ccc(OS(=O)(=O)C(F)(F)F)cc12
Ki (D(2) dopamine receptor): 658 nM
Ki [17]: 14 nM
Ki [8]: 2.8 nM
Ratio [10]: 5
logD [2]: -0.24
Ki [11]: 18 nM

CN(C)CCc1c[nH]c2ccc(OS(=O)(=O)C(F)(F)F)cc12
Others (Cavia porcellus [13]): 46%
Others (Cavia porcellus [14]): 54%
Others (Cavia porcellus [15]): 123%
5-HTP accumulation (Rattus norvegicus [21]): 0.37 µg/g
Accumulation (Rattus norvegicus [21]): 78.8%
Ki (D(2) dopamine receptor): 538 nM
Others (Cavia porcellus [22]): 59%
Ki [17]: 32 nM
Ki [8]: 3.2 nM
5-HTP accumulation (Rattus norvegicus [23]): 0.28 µg/g
Accumulation (Rattus norvegicus [23]): 75.7%
IC50 [9]: 8.4 nM
Ratio [10]: 10
Others (Cavia porcellus [18]): 129%
5-HTP accumulation (Rattus norvegicus [24]): 0.4 µg/g
Accumulation (Rattus norvegicus [24]): 81.6%
logD [2]: 1.41
5-HTP accumulation (Rattus norvegicus [25]): 0.28 µg/g
Accumulation (Rattus norvegicus [25]): 100%
Others (Cavia porcellus [26]): 97%
Ki [11]: 40 nM
Others (Cavia porcellus [27]): -1.7
Others (Cavia porcellus [28]): 104%
IC50 [12]: 98 nM
Others (Cavia porcellus [29]): -1.72
Others (Cavia porcellus [30]): 66%

CNS(=O)(=O)Cc1ccc2[nH]cc(CCN(C)C)c2c1
Others (Cavia porcellus [31]): 129%
Ki (D(2) dopamine receptor): > 218 nM
Others (Cavia porcellus [32]): 122%
Others (Cavia porcellus [33]): 119%
Others (Cavia porcellus [34]): 133%
Others (Cavia porcellus [35]): -0.14

CCN(CC)CCc1c[nH]c2ccc(OCc3ccccc3)cc12
IC50 [1]: 110 nM
logD [2]: 2.18
IC50 [3]: 110 nM
